proKLK7 act: activates the human kallikrein-7 zymogen. P49862. purified proKLK7, EDANS-DABCYL substrate fluorescence; 100% is mature enzyme control, 0% vehicle. activation, % at 7 µM. 0.9% of 370,000 active;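 active = activation above the mean of all tested compounds plus 3 SD, computed per campaign excluding outliers beyond control limits, cut at about 13% in these data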
Target sequence (P49862 whole entry, looked up): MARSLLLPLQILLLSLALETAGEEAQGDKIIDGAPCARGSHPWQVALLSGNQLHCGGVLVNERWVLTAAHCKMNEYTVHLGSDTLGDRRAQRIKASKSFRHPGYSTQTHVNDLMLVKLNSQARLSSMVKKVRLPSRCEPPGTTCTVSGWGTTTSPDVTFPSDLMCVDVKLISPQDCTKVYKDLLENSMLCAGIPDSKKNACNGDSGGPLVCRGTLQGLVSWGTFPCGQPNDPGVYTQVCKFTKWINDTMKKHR
Runt-SMMHC FRET: blocks binding of human RUNX1 Runt domain to CBFb-SMMHC; Q01196+Q13951; Cerulean-Runt/Venus-CBFb-SMMHC FRET ratio 530/480, 1 h; AID 1434; inhibition, % at 20 µM; 0.74% of 220,000 active;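 active = mean inhibition across duplicate retests at 20 µM reaching about 50%, limit read from the data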;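 also: inhibitors lower the FRET ratio by blocking Runt binding to CBFb-SMMHC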
RanGTP-Impb inh: inhibitors of RanGTP-importin-beta interaction, primary screen, biochemical, FRET, CFP-Ran, YFP-importin-beta, homogeneous; inhibition, % (concentration not given with the values); cell-free CFP-Ran/YFP-importin-beta FRET ratio; 1.1% of 300,000 active;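 active = more than half of the replicate wells show a fall in the fluorescence ratio signal beyond about 16%, limit read from the data, passing the limit was not always enough; inconclusive = exactly half of the replicate wells pass the set limit; inactive = fewer than half of replicates pass the limit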
MEX-5 binding: C. elegans MEX-5 TCR-2 RNA binding activity; MEX-5/FITC-TCR2 RNA binding, fluorescence polarization; hits give low values; activity score (negative = inhibition of binding), % at 10 µM; 0.38% of 300,000 active; AID 1832;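 active = inhibition past about -25% in most replicates, and total fluorescence under double the plate's negative control median, limit read from the data; inconclusive = replicates evenly split on the limit, or fluorescence at least double controls; inactive = too little inhibition in most replicates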
Target sequence (Q9XUB2 whole entry, looked up): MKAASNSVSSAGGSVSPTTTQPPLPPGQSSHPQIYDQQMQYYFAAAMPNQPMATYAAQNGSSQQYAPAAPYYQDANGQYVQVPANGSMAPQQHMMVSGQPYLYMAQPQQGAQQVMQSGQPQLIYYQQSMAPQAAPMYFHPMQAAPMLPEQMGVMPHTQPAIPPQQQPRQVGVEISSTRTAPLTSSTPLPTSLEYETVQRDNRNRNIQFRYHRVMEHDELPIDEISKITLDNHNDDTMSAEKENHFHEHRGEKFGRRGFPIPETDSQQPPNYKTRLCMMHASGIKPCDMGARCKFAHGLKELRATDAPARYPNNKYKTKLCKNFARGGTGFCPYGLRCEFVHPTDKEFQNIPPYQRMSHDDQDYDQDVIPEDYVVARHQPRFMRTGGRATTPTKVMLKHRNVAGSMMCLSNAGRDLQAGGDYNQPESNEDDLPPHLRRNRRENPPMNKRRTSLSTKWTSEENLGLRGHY
Runt-CBFb FRET: blocks binding of human RUNX1 Runt domain to CBFb. Q01196+Q13951. Cerulean-Runt/Venus-CBFb FRET ratio 530/480, 1 h. inhibition, % at 20 µM. 0.46% of 220,000 active. AID 1496;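 active = inhibition over about 50% at 20 µM in the single-dose screen, limit read from the data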
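test system = Cerulean-Runt domain fusion protein, energy donor | probe or stimulus = Venus-CBFb binding partner, 100 nM | incubation = two 1 h room-temperature incubations shielded from light | detection = fluorescence energy transfer, 422 nm excitation, 530/480 nm emission | measure = loss of energy transfer signal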
proKLK7 act conf: proKLK7 activation, confirmation; shares compounds with proKLK7 act; purified proKLK7, EDANS-DABCYL substrate fluorescence; scaled: vehicle 0, mature enzyme 100; activation, % at 7 µM; 68% of 3,200 active;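 active = activation, as change over the incubation, above the mean of all tested compounds plus 3 SD, cut at about 13% in these data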
EDANS interfere: fluorescence interference counter-screen for KLK7 activators | shares compounds with proKLK7 act | EDANS-DABCYL substrate fluorescence interference, no enzyme, 4 h; solvent 0%, active enzyme control 100% | activation, % at 7 µM | 80% of 3,200 active | AID 686952;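 active = activation above the all-compound mean plus 3 SD, ignoring values outside control-based bounds, cut at about 4.8% in these data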;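 also: value is the 4 h activation minus the activation read at time zero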
K7 EDANS ctr: EDANS fluorescence interference in dose response, no enzyme. EDANS-DABCYL peptide fluorescence interference. AID 720493. shares compounds with proKLK7 act. EC50, µM. 20% of 250 active;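 active = compounds that raise the fluorescence signal in this interference counterscreen, with EC50 at or below 10 µM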;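 also: intact quenched peptide substrate alone read at 355 nm excitation and 520 nm emission; signal is fluorescence gain from T0 to T4 after four hours at room temperature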
Each line names hits and unclear results; the compound was inactive in the other large screens (follow-up assays come after a bar, where shown). Hits are enriched below; roughly 2.1% of the tested compounds scored in any of these assays.

CC(=O)CC[C@H]1CC[C@]2(CCCN(S(=O)(=O)c3ccccc3)C2)O1	none (no result: Runt-SMMHC FRET, RanGTP-Impb inh, MEX-5 binding, Runt-CBFb FRET)
CCOC(=O)c1cc2c(s1)-c1c(C)cccc1OC2	none
CC1=CC(c2ccccc2)n2nc(N3C(=O)C4CC=CCC4C3=O)nc2N1 (centres undefined)	proKLK7 act 113 | proKLK7 act conf 211 | EDANS interfere 191
Cc1cccn2c(=O)c3cc(C(=O)NC(C)C)c(=N)n(Cc4ccncc4)c3nc12	proKLK7 act 116.4, Runt-SMMHC FRET 61.6, RanGTP-Impb inh active | proKLK7 act conf 32.2 | EDANS interfere 36.7
Cc1ccc2cc3cc(C(=O)NCCCN4CC(C)CC(C)C4)oc3nc2c1 (centres undefined)	proKLK7 act 30 (no result: Runt-SMMHC FRET, Runt-CBFb FRET) | proKLK7 act conf inactive | EDANS interfere inactive
COC(=O)CC(=O)CSc1nc(C)cc(C)c1C#N	proKLK7 act 20 | proKLK7 act conf 93 | EDANS interfere 91
COc1ccccc1Cc1c(-c2ccc(Cl)cc2)nc2ccc(Br)cn12	none (no result: Runt-SMMHC FRET, RanGTP-Impb inh, MEX-5 binding, Runt-CBFb FRET)
CC1(C)CC(=O)C=C(c2n[nH]nc2C2=CCCCC2)C1	none (no result: Runt-SMMHC FRET, RanGTP-Impb inh, MEX-5 binding, Runt-CBFb FRET)
CC(=O)c1c[nH]c(C(=O)NCC2CCCO2)c1 (centres undefined)	proKLK7 act 40 | proKLK7 act conf inactive | EDANS interfere inactive
COc1ccc(-n2c(COc3ccc(C)cc3)nnc2SCC(=O)Nc2ccc(S(=O)(=O)Nc3cc(C)nc(C)n3)cc2)cc1	none (no result: Runt-SMMHC FRET, RanGTP-Impb inh, MEX-5 binding, Runt-CBFb FRET)
Cc1c(CC(=O)N2CCN(C(=O)C3COc4ccccc4O3)CC2)c(=O)oc2cc(O)ccc12 (centres undefined)	proKLK7 act 58 (no result: Runt-SMMHC FRET, Runt-CBFb FRET) | proKLK7 act conf 74 | EDANS interfere 75
CCOC(=S)SCc1cn2ccccc2n1	none (no result: Runt-CBFb FRET)
FC(F)(F)c1ccccc1C1=CC(c2ccccc2)n2ncnc2N1 (centres undefined)	proKLK7 act 25.5 (no result: Runt-SMMHC FRET, Runt-CBFb FRET) | proKLK7 act conf 26.8 | EDANS interfere 26.1
CCCCC1C(C#N)=C(C)NC2=C1C(=O)CC(C)(C)C2 (centres undefined)	proKLK7 act 41, Runt-SMMHC FRET 69 | proKLK7 act conf 22 | EDANS interfere 25
COC(CNC(=O)c1coc2nc3ccccc3nc12)OC	proKLK7 act 47 | proKLK7 act conf 282 | EDANS interfere 269
COc1nc(-c2ccccc2)c2cc(C)ccc2n1	proKLK7 act 13 (no result: Runt-SMMHC FRET, Runt-CBFb FRET) | proKLK7 act conf inactive | EDANS interfere inactive
Cc1cccc(NC(=O)CNC(=O)CCNC(=O)c2ccc(C(C)(C)C)cc2)c1C	none (no result: Runt-SMMHC FRET, RanGTP-Impb inh, MEX-5 binding, Runt-CBFb FRET)
COc1ccc2cc(C(=O)C3CCCN(C(=O)c4cccnc4)C3)ccc2c1 (centres undefined)	proKLK7 act 22.4 (no result: Runt-SMMHC FRET, Runt-CBFb FRET) | proKLK7 act conf 57.2 | EDANS interfere 46.7 | K7 EDANS ctr inactive
CCOc1nc(-c2ccccc2)c2cc(C)ccc2n1	none (no result: Runt-SMMHC FRET, Runt-CBFb FRET)
Cc1ccc(S(=O)(=O)[N-]c2nc3ccccc3nc2-n2cc[n+](CCC(C)C)c2)cc1	RanGTP-Impb inh inconclusive
Cc1ccnc2nc(C(=O)OCC(=O)NC(=O)NCc3ccco3)nn12	none
CCC[C@H]1CC(=O)C=C(c2ccc(OC)cc2)ON1C(=O)OC(C)(C)C	none (no result: Runt-SMMHC FRET, RanGTP-Impb inh, MEX-5 binding, Runt-CBFb FRET)
CCOC(=O)CNc1c(-c2ccc(Cl)cc2)nc2cnccn12	proKLK7 act 65, RanGTP-Impb inh 33 | proKLK7 act conf 77 | EDANS interfere 80
CN(C)c1nc(N)c2nccnc2n1	proKLK7 act 21 (no result: Runt-SMMHC FRET, RanGTP-Impb inh, MEX-5 binding, Runt-CBFb FRET) | proKLK7 act conf inactive | EDANS interfere inactive
N/C(=N\OC(=O)/C=C/c1ccccc1)c1ccccn1	none
CC12CCC(C(N)C1=O)C2(C)C (centres undefined)	none (no result: Runt-SMMHC FRET, RanGTP-Impb inh, MEX-5 binding, Runt-CBFb FRET)
Nc1ccccc1-c1nc2ccccc2c(=O)o1	proKLK7 act 15 (no result: Runt-SMMHC FRET, Runt-CBFb FRET) | proKLK7 act conf inactive | EDANS interfere inactive
COC(=O)c1ccc(C2C(C#N)=C(C)NC3=C2C(=O)CC(C)(C)C3)cc1 (centres undefined)	proKLK7 act 36, Runt-SMMHC FRET 81 | proKLK7 act conf 43 | EDANS interfere 30 | K7 EDANS ctr inactive
COc1ccccc1-c1c(C)oc2c(CN3CCN(CCO)CC3)c(O)ccc2c1=O	proKLK7 act 72 | proKLK7 act conf 68 | EDANS interfere 75
Cc1cc(NCc2ccco2)nc2cc(O)ccc12	proKLK7 act 19, Runt-SMMHC FRET 76, RanGTP-Impb inh 30 | proKLK7 act conf 72 | EDANS interfere 66
CCc1nc2c(OCC3CCCCC3)cccn2c1N(C)C(=O)c1ccccc1F	none (no result: Runt-SMMHC FRET, RanGTP-Impb inh, MEX-5 binding, Runt-CBFb FRET)
COc1ccc2cc3cc(C(=O)NC(C)C)oc3nc2c1	proKLK7 act 35 | proKLK7 act conf 78 | EDANS interfere 83
Cc1ccccc1-c1nn[nH]n1	RanGTP-Impb inh inconclusive
COc1cccc2cccc(/C=N/n3cnnc3)c12	proKLK7 act 15 | proKLK7 act conf 15 | EDANS interfere 10 | K7 EDANS ctr inactive
Cc1cccn2c(=O)c3cc(C(=O)NCC4CCCO4)c(=N)n(Cc4cccnc4)c3nc12 (centres undefined)	proKLK7 act 147.8, Runt-SMMHC FRET 57.4 (no result: RanGTP-Impb inh, MEX-5 binding) | proKLK7 act conf 48.7 | EDANS interfere 60.1
Cc1ccc(C)c(S(=O)(=O)N(C)c2ccc(OC(=O)C3CCN(C(=O)Nc4ccccc4)CC3)cc2)c1	none (no result: Runt-SMMHC FRET, RanGTP-Impb inh, MEX-5 binding, Runt-CBFb FRET)
COc1ccc2cc3cc(C(=O)NCc4ccc5c(c4)OCO5)oc3nc2c1	none
CCOC(=O)[C@]12CCCCC/C=C\1N(Cc1ccc(OC)cc1)C(=O)[C@H]2CC(=O)N1CCSCC1	none (no result: Runt-SMMHC FRET, RanGTP-Impb inh, MEX-5 binding, Runt-CBFb FRET)
Cc1cc(-n2c(C)cc(C(=O)COc3ccc4ccc(=O)oc4c3)c2C)no1	proKLK7 act 59 | proKLK7 act conf 44 | EDANS interfere 54
Cc1ccc(C2=CC(c3ccc(C)cc3)n3ncnc3N2)cc1 (centres undefined)	proKLK7 act 32.0 (no result: Runt-SMMHC FRET, Runt-CBFb FRET) | proKLK7 act conf inactive | EDANS interfere inactive
Cc1cccc(S(=O)(=O)N(C)C[C@H]2OCc3cnnn3CCCC(=O)N([C@H](C)CO)C[C@H]2C)c1	none (no result: Runt-SMMHC FRET, RanGTP-Impb inh, MEX-5 binding, Runt-CBFb FRET)
O=C(c1cc(Cl)cc(Cl)c1)N1CC[C@H]2[C@H](CCCN2Cc2ccc(F)cc2)C1	none (no result: Runt-SMMHC FRET, RanGTP-Impb inh, MEX-5 binding, Runt-CBFb FRET)
O=C(Nc1nccs1)C1(C(=O)C2CC2)CC(c2ccccn2)=NO1 (centres undefined)	none (no result: Runt-SMMHC FRET, RanGTP-Impb inh, MEX-5 binding, Runt-CBFb FRET)
CCc1cc2c(=O)nc3n(c2s1)Cc1ccccc1/C3=C(/O)c1ccc(F)cc1	proKLK7 act 23 | proKLK7 act conf 65 | EDANS interfere 68
CCOC(=O)CNC(=O)CSc1nc(C)cc(C)c1C#N	none
CCCOc1ccc(-c2c(C(=O)N/N=C/c3ccc(OC)cc3)nnn2-c2nonc2N)cc1	proKLK7 act 57 | proKLK7 act conf inactive | EDANS interfere inactive

High-throughput results deposited in PubChem BioAssay by several laboratories.
